Reference: ChEMBL document CHEMBL1914423, “New imidazo[2,1-b]thiazole derivatives: synthesis, in vitro anticancer evaluation, and in silico studies” (Eur J Med Chem, 2011)

test system: not listed separately; experiment: Antiproliferative activity against human A375P cells after 48 hrs by MTT assay; assay type: functional, cell-based; conditions: not given
Method in brief: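 A375P cells in DMEM with 10% FBS at 37 °C, 5% CO2. Seeded at 5×10³ cells/well, held 24 h, then treated with 12-point 3-fold serial dilutions for 48 h. Viability by MTT reduction. IC50 values are means of triplicate experiments.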

Compound | IC50 [µM]
O=C(NCCNc1nccc(-c2c(-c3cccc(O)c3)nc3sccn23)n1)c1ccc(N2CCOCC2)c(C(F)(F)F)c1 | > 10

test system: HL-60(TB); experiment: Anticancer activity against human HL-60(TB) cells assessed as cell growth at 10^-5 M after 48 hrs by SRB assay; assay type: functional; conditions: HL-60, 48 h, read-out: Activity
Method in brief: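 NCI-60 single-dose screen. Cells in RPMI 1640 with 5% FBS and 2 mM L-glutamine were plated at 5000–40,000 cells/well and preincubated 24 h at 37 °C before one compound concentration. Time-zero plates were TCA-fixed at drug addition. For suspension cells, settled cells were fixed with cold TCA, then SRB-stained and read at 515 nm. Percent growth was calculated from time-zero, control and treated absorbances.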

Compound | growth at 10 µM [%]
O=C(NCCNc1nccc(-c2c(-c3cccc(O)c3)nc3sccn23)n1)c1ccc(N2CCOCC2)c(C(F)(F)F)c1 | 113

test system: K562; experiment: Anticancer activity against human K562 cells assessed as cell growth at 10^-5 M after 48 hrs by SRB assay; assay type: functional; conditions: K562, 48 h, read-out: Activity
Method in brief: (§1)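 NCI-60 single-dose screen at one concentration. Cells grown in RPMI 1640 with 5% FBS and 2 mM L-glutamine, plated at 5000–40,000 cells/well, and pre-incubated 24 h at 37 °C in 5% CO2 before DMSO-dissolved drug was added. Cells fixed with TCA, SRB-stained, absorbance read at 515 nm. Percent growth calculated against time-zero and untreated control plates.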

Compound | growth at 10 µM [%]
O=C(NCCNc1nccc(-c2c(-c3cccc(O)c3)nc3sccn23)n1)c1ccc(N2CCOCC2)c(C(F)(F)F)c1 | 63

test system: MOLT-4; experiment: Anticancer activity against human MOLT4 cells assessed as cell growth at 10^-5 M after 48 hrs by SRB assay; assay type: functional; conditions: MOLT-4, 48 h, read-out: Activity

Compound | growth at 10 µM [%]
O=C(NCCNc1nccc(-c2c(-c3cccc(O)c3)nc3sccn23)n1)c1ccc(N2CCOCC2)c(C(F)(F)F)c1 | 57

test system: SR; experiment: Anticancer activity against human SR cells assessed as cell growth at 10^-5 M after 48 hrs by SRB assay; assay type: functional; conditions: read-out: Activity
Method in brief: (§2)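 NCI-60 single-dose screen: cells in RPMI 1640 with 5% FBS and 2 mM L-glutamine, plated at 5000–40,000 cells/well by doubling time, and preincubated 24 h at 37 °C. Compound given at one concentration from DMSO stock. Cells TCA-fixed and SRB-stained, absorbance at 515 nm. Percent growth relative to time-zero and untreated controls; inhibition % = 100 − growth %.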

Compound | growth at 10 µM [%]
O=C(NCCNc1nccc(-c2c(-c3cccc(O)c3)nc3sccn23)n1)c1ccc(N2CCOCC2)c(C(F)(F)F)c1 | 76.1

test system: A549; experiment: Anticancer activity against human A549 cells assessed as cell growth at 10^-5 M after 48 hrs by SRB assay; assay type: functional; conditions: A549, 48 h, read-out: Activity; method in brief: as §1

Compound | growth at 10 µM [%]
O=C(NCCNc1nccc(-c2c(-c3cccc(O)c3)nc3sccn23)n1)c1ccc(N2CCOCC2)c(C(F)(F)F)c1 | 64.1

test system: NCI-H460; experiment: Anticancer activity against human NCI-H460 cells assessed as cell growth at 10^-5 M after 48 hrs by SRB assay; assay type: functional; conditions: NCI-H460, 48 h, read-out: Activity

Compound | growth at 10 µM [%]
O=C(NCCNc1nccc(-c2c(-c3cccc(O)c3)nc3sccn23)n1)c1ccc(N2CCOCC2)c(C(F)(F)F)c1 | 66.9

test system: COLO 205; experiment: Anticancer activity against human COLO205 cells assessed as cell growth at 10^-5 M after 48 hrs by SRB assay; assay type: functional; conditions: COLO 205, 48 h, read-out: Activity; method in brief: as §1

Compound | growth at 10 µM [%]
O=C(NCCNc1nccc(-c2c(-c3cccc(O)c3)nc3sccn23)n1)c1ccc(N2CCOCC2)c(C(F)(F)F)c1 | 43.4

test system: HCC 2998; experiment: Anticancer activity against human HCC2998 cells assessed as cell growth at 10^-5 M after 48 hrs by SRB assay; assay type: functional; conditions: HCC 2998, 48 h, read-out: Activity; method in brief: as §1

Compound | growth at 10 µM [%]
O=C(NCCNc1nccc(-c2c(-c3cccc(O)c3)nc3sccn23)n1)c1ccc(N2CCOCC2)c(C(F)(F)F)c1 | 106

test system: SW-620; experiment: Anticancer activity against human SW620 cells assessed as cell growth at 10^-5 M after 48 hrs by SRB assay; assay type: functional; conditions: SW-620, 48 h, read-out: Activity; method in brief: as §2

Compound | growth at 10 µM [%]
O=C(NCCNc1nccc(-c2c(-c3cccc(O)c3)nc3sccn23)n1)c1ccc(N2CCOCC2)c(C(F)(F)F)c1 | 111

test system: SF-295; experiment: Anticancer activity against human SF295 cells assessed as cell growth at 10^-5 M after 48 hrs by SRB assay; assay type: functional; conditions: SF-295, 48 h, read-out: Activity

Compound | growth at 10 µM [%]
O=C(NCCNc1nccc(-c2c(-c3cccc(O)c3)nc3sccn23)n1)c1ccc(N2CCOCC2)c(C(F)(F)F)c1 | 67.5

test system: SNB-19; experiment: Anticancer activity against human SNB19 cells assessed as cell growth at 10^-5 M after 48 hrs by SRB assay; assay type: functional; conditions: SNB-19, 48 h, read-out: Activity

Compound | growth at 10 µM [%]
O=C(NCCNc1nccc(-c2c(-c3cccc(O)c3)nc3sccn23)n1)c1ccc(N2CCOCC2)c(C(F)(F)F)c1 | 109

test system: M14; experiment: Anticancer activity against human M14 cells assessed as cell growth at 10^-5 M after 48 hrs by SRB assay; assay type: functional; conditions: M14, 48 h, read-out: Activity; method in brief: as §1

Compound | growth at 10 µM [%]
O=C(NCCNc1nccc(-c2c(-c3cccc(O)c3)nc3sccn23)n1)c1ccc(N2CCOCC2)c(C(F)(F)F)c1 | 19.1

test system: MDA-MB-435; experiment: Anticancer activity against human MDA-MB-435 cells assessed as cell growth at 10^-5 M after 48 hrs by SRB assay; assay type: functional; conditions: MDA-MB-435, 48 h, read-out: Activity

Compound | growth at 10 µM [%]
O=C(NCCNc1nccc(-c2c(-c3cccc(O)c3)nc3sccn23)n1)c1ccc(N2CCOCC2)c(C(F)(F)F)c1 | 20.9

test system: SK-MEL-28; experiment: Anticancer activity against human SK-MEL-28 cells assessed as cell growth at 10^-5 M after 48 hrs by SRB assay; assay type: functional; conditions: SK-MEL-28, 48 h, read-out: Activity

Compound | growth at 10 µM [%]
O=C(NCCNc1nccc(-c2c(-c3cccc(O)c3)nc3sccn23)n1)c1ccc(N2CCOCC2)c(C(F)(F)F)c1 | 42.8

test system: SK-MEL-5; experiment: Anticancer activity against human SK-MEL-5 cells assessed as cell growth at 10^-5 M after 48 hrs by SRB assay; assay type: functional; conditions: SK-MEL-5, 48 h, read-out: Activity

Compound | growth at 10 µM [%]
O=C(NCCNc1nccc(-c2c(-c3cccc(O)c3)nc3sccn23)n1)c1ccc(N2CCOCC2)c(C(F)(F)F)c1 | 40

test system: UACC-257; experiment: Anticancer activity against human UACC257 cells assessed as cell growth at 10^-5 M after 48 hrs by SRB assay; assay type: functional; conditions: UACC-257, 48 h, read-out: Activity; method in brief: as §2

Compound | growth at 10 µM [%]
O=C(NCCNc1nccc(-c2c(-c3cccc(O)c3)nc3sccn23)n1)c1ccc(N2CCOCC2)c(C(F)(F)F)c1 | 15.8

test system: UACC-62; experiment: Anticancer activity against human UACC62 cells assessed as cell growth at 10^-5 M after 48 hrs by SRB assay; assay type: functional; conditions: UACC-62, 48 h, read-out: Activity; method in brief: as §2

Compound | growth at 10 µM [%]
O=C(NCCNc1nccc(-c2c(-c3cccc(O)c3)nc3sccn23)n1)c1ccc(N2CCOCC2)c(C(F)(F)F)c1 | 5.88

test system: IGROV-1; experiment: Anticancer activity against human IGROV1 cells assessed as cell growth at 10^-5 M after 48 hrs by SRB assay; assay type: functional; conditions: IGROV-1, 48 h, read-out: Activity; method in brief: as §1

Compound | growth at 10 µM [%]
O=C(NCCNc1nccc(-c2c(-c3cccc(O)c3)nc3sccn23)n1)c1ccc(N2CCOCC2)c(C(F)(F)F)c1 | 54.3

test system: OVCAR-4; experiment: Anticancer activity against human OVCAR4 cells assessed as cell growth at 10^-5 M after 48 hrs by SRB assay; assay type: functional; conditions: OVCAR-4, 48 h, read-out: Activity

Compound | growth at 10 µM [%]
O=C(NCCNc1nccc(-c2c(-c3cccc(O)c3)nc3sccn23)n1)c1ccc(N2CCOCC2)c(C(F)(F)F)c1 | 105

test system: NCI/ADR-RES; experiment: Anticancer activity against human NCI/ADR-RES cells assessed as cell growth at 10^-5 M after 48 hrs by SRB assay; assay type: functional; conditions: read-out: Activity

Compound | growth at 10 µM [%]
O=C(NCCNc1nccc(-c2c(-c3cccc(O)c3)nc3sccn23)n1)c1ccc(N2CCOCC2)c(C(F)(F)F)c1 | 95.4

test system: CAKI-1; experiment: Anticancer activity against human Caki1 cells assessed as cell growth at 10^-5 M after 48 hrs by SRB assay; assay type: functional; conditions: CAKI-1, 48 h, read-out: Activity; method in brief: as §1

Compound | growth at 10 µM [%]
O=C(NCCNc1nccc(-c2c(-c3cccc(O)c3)nc3sccn23)n1)c1ccc(N2CCOCC2)c(C(F)(F)F)c1 | 66.9

test system: RXF 393; experiment: Anticancer activity against human RXF393 cells assessed as cell growth at 10^-5 M after 48 hrs by SRB assay; assay type: functional; conditions: RXF 393, 48 h, read-out: Activity

Compound | growth at 10 µM [%]
O=C(NCCNc1nccc(-c2c(-c3cccc(O)c3)nc3sccn23)n1)c1ccc(N2CCOCC2)c(C(F)(F)F)c1 | 57.6

test system: SN12C; experiment: Anticancer activity against human SN12C cells assessed as cell growth at 10^-5 M after 48 hrs by SRB assay; assay type: functional; conditions: read-out: Activity

Compound | growth at 10 µM [%]
O=C(NCCNc1nccc(-c2c(-c3cccc(O)c3)nc3sccn23)n1)c1ccc(N2CCOCC2)c(C(F)(F)F)c1 | 76

test system: PC-3; experiment: Anticancer activity against human PC3 cells assessed as cell growth at 10^-5 M after 48 hrs by SRB assay; assay type: functional; conditions: PC-3, 48 h, read-out: Activity

Compound | growth at 10 µM [%]
O=C(NCCNc1nccc(-c2c(-c3cccc(O)c3)nc3sccn23)n1)c1ccc(N2CCOCC2)c(C(F)(F)F)c1 | 56.6

test system: MDA-MB-468; experiment: Anticancer activity against human MDA-MB-468 cells assessed as cell growth at 10^-5 M after 48 hrs by SRB assay; assay type: functional; conditions: MDA-MB-468, 48 h, read-out: Activity

Compound | growth at 10 µM [%]
O=C(NCCNc1nccc(-c2c(-c3cccc(O)c3)nc3sccn23)n1)c1ccc(N2CCOCC2)c(C(F)(F)F)c1 | 50.2
